MT stabilizer – microtubule stabilizers in HeLa cells, primary screen, imaging, high-content imaging; % tubulin-high responders, % at 10 µM; actives 0.83% (n = 200,000); HeLa tubulin immunostaining HCS, 24 h; share of cells brighter than vehicle mean+2SD;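 active = plate Z-score above 3 for both tubulin-high and condensed-nucleus cell shares, with cell loss under 80%, at 10 µM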;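 also: anti alpha tubulin signal scored within the nucleus-defined area of each cell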
HSV augment – enhancers of HSV replication in host cells, fold increase, host cell viability; HSV replication augmentation in cells; maximum fold increase; actives 0.005% (n = 220,000); AID 1956, 2009; in the data active = maximum fold increase above about 1.5; tested in PC3 cells
Dynein transport – inhibitors of GR-EGFP nuclear translocation, primary screen, dynein cargo transport inhibitor project, imaging, high-content, 3617.4 mouse cells; test concentration mostly 20 µM; stimulated with dexamethasone, 1 µM; stronger effect = lower value; z-score, hits read low; actives 0.47% (n = 220,000); AID 1381, 2008;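 active = plate z-score of nuclear minus cytoplasmic receptor signal below a set negative limit, without overly bright fluorescence or cell loss, cut at about -3.5 in these data, passing the limit was not always enough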;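 also: z-score of nuclear minus cytoplasmic ring GR-EGFP intensity difference per well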
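Also added: dexamethasone, 1.0 µM final. Medium: tet-free, stripped-serum medium. Detection: fixed, Hoechst-stained cells imaged at 10x for EGFP. Read-out: nuclear-to-cytoplasmic GR-EGFP distribution per well. Times: induction 48 h, compound 1 h, agonist 30 min.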
L major viab – Leishmania major promastigote growth inhibition, primary screen; Leishmania major promastigotes, resazurin fluorescence viability; inhibition, % at 10 µM; AID 1063, 2008; actives 9% (n = 200,000); in the data active = inhibition above about 50%;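 also: promastigotes grown with compound for 44 hours at 28 °C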
bCat nuc transl – modulators of beta-catenin nuclear translocation, primary screen, imaging, HeLa cells, immunofluorescence, high-content; nuclear translocation activity, % at 5 µM; AID 1665, 2009; actives 0.3% (n = 190,000);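 active = nuclear translocation activity above 50% at 5 µM, with a well cell count of 50 or more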;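 also: per-cell ratio of nuclear to cytoplasmic median beta-catenin stain intensity; plate controls were DMSO negative control for no effect and GSK-3 inhibitor IX positive control for full effect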
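test system = HeLa cells, endogenous beta-catenin | dosing = single 5 µM dose plus 0.02–20 µM confirmation series | times = compound treatment 24 h, 37°C, 5% CO2 | technique = beta-catenin immunofluorescence imaging with DAPI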
The depositor's hits bear a star. Sampled rows, rich in hits. Any-hit rate of the full collection: about 8.9%.

Results for C/C(CC1CC(C)OC1=O)=N\NC(N)=S (stereo not given) ?
MT stabilizer: 3.8; HSV augment: inactive; Dynein transport: 0.487; L major viab: -8.1; bCat nuc transl: -0.9

How did Cc1ccccc1-n1c(SCC(=O)Nc2ccccc2)nc2nc3c(cc2c1=O)CCCC3 do in these assays?
MT stabilizer: 1.5; HSV augment: inactive; Dynein transport: 2.09; L major viab: 97.8*; bCat nuc transl: 7.9

Results for O=C1CN(C(=O)c2ccco2)C(c2ccccc2)c2cc(Cl)ccc2N1 (stereo not given) ?
MT stabilizer: 2.5; HSV augment: inactive; Dynein transport: -0.195; L major viab: 17.2; bCat nuc transl: -8.8

What do the screens show for `COc1nc(Nc2ccc([N+](=O)[O-])cc2)nc(NC2CCCCC2)n1`?
MT stabilizer: 3.0; HSV augment: inactive; Dynein transport: 0.581; L major viab: 89.0*; bCat nuc transl: -0.1

What do the screens show for `C#CCn1cc[n+](CC(=O)N(C)C)c1`?
MT stabilizer: 1.7; HSV augment: inactive; Dynein transport: 0.0625; L major viab: 2.1; bCat nuc transl: -2.4

Results for O=C(COC(=O)COc1ccc(Cl)cc1Cl)Nc1cccnc1Cl ?
MT stabilizer: 4.5; HSV augment: inactive; Dynein transport: 0.339; L major viab: -4.4; bCat nuc transl: -1.2

Results for O=C(Nc1cccc(S(=O)(=O)N2CCCCC2)c1)c1ccc([N+](=O)[O-])o1 ?
MT stabilizer: 3.1; HSV augment: inactive; Dynein transport: -1.78; L major viab: 100.3*; bCat nuc transl: -2.9

Results for O=c1[nH]c(SCc2cc(=O)n3ccccc3n2)nc2c1CCC2 ?
MT stabilizer: 2.8; Dynein transport: 0.231; L major viab: -5.9

What do the screens show for `Cc1ccccc1NC(=O)c1cccc(OCc2c(C)noc2C)c1`?
MT stabilizer: 3.8; HSV augment: inactive; Dynein transport: 0.2; L major viab: 59.0*; bCat nuc transl: -2.8

Results for COc1ccc(N(CC(=O)N2CCN(Cc3ccc4c(c3)OCO4)CC2)S(=O)(=O)c2ccc(F)cc2)cc1 ?
HSV augment: inactive; Dynein transport: -0.935; bCat nuc transl: 1.5

How did O=c1c(-c2cccc3ccccc23)[n+]([O-])c2ccccc2n1O do in these assays?
MT stabilizer: 2.8; HSV augment: inactive; Dynein transport: 0.707; L major viab: -1.8; bCat nuc transl: -3.5

Results for Cc1ccc(-c2nnc(NC3CCCCC3)c3ccccc23)cc1S(=O)(=O)N1CCN(C)CC1 ?
MT stabilizer: 1.6; HSV augment: inactive; Dynein transport: -0.522; L major viab: 96.4*

Results for CC(=O)N1N=C(c2ccccc2)OC1c1ccc([N+](=O)[O-])s1 (stereo not given) ?
MT stabilizer: 3.1; HSV augment: inactive; Dynein transport: -1.93; L major viab: 100.3*

What do the screens show for `O=C(/C=C/c1ccccc1)Nc1ccc(Br)cn1`?
MT stabilizer: 34.1; HSV augment: inactive; Dynein transport: -0.0847; L major viab: 1.4; bCat nuc transl: 2.0

How did CC(=NC(C)C)C1=C(O)C(C)OC1=O (stereo not given) do in these assays?
MT stabilizer: 2.1; HSV augment: inactive; Dynein transport: 0.128; L major viab: 74.6*; bCat nuc transl: 1.4

How did CCOC(=O)C1(Cc2ccccc2Cl)CCN(Cc2csc(C(C)=O)c2)CC1 do in these assays?
MT stabilizer: 2.0; HSV augment: inactive; Dynein transport: -1.17; L major viab: 90.3*; bCat nuc transl: 1.0

What do the screens show for `CC(C)(C)NC(=O)Cn1c(SCC(=O)N2CCCCCC2)nc2ccccc21`?
MT stabilizer: 2.1; HSV augment: inactive; Dynein transport: -0.619; L major viab: -6.8; bCat nuc transl: -2.3

How did Cc1cc(C(=O)Nc2c(F)cc(F)cc2Br)no1 do in these assays?
MT stabilizer: 1.8; HSV augment: inactive; Dynein transport: -0.443; L major viab: 0.6; bCat nuc transl: 1.8

How did CCN1C(=O)C(C)S/C1=N\S(=O)(=O)c1ccc(F)cc1 (stereo not given) do in these assays?
MT stabilizer: 3.1; HSV augment: inactive; Dynein transport: 0.892; L major viab: -3.5; bCat nuc transl: -0.5

How did COc1cc(-c2ncc3ccccn23)cc(OC)c1OC do in these assays?
MT stabilizer: 2.5; Dynein transport: 2.54; L major viab: 26.4

How did O=C(CC(=O)c1ccccc1O)c1cccc(F)c1 do in these assays?
MT stabilizer: 4.9; HSV augment: inactive; Dynein transport: -0.55; L major viab: 97.8*; bCat nuc transl: -3.2

How did c1ccc(-c2nn3cnnc3c3ccccc23)cc1 do in these assays?
MT stabilizer: 5.7; HSV augment: inactive; Dynein transport: 1.55; L major viab: -3.7; bCat nuc transl: -1.4

How did COc1ccc(S(=O)(=O)N2CCN(C3Cc4ccccc4C3)CC2)cc1 do in these assays?
MT stabilizer: 2.5; HSV augment: inactive; Dynein transport: 0.334; L major viab: 96.8*; bCat nuc transl: 1.6

How did COc1ccc(O[C@H]2C=C[C@@H](c3ccccc3)O[C@@H]2COC(=O)CCC(C)=NO[C@@H]2O[C@H](COC(C)=O)[C@@H](OC(C)=O)[C@H](OC(C)=O)[C@H]2OC(C)=O)cc1 do in these assays?
MT stabilizer: 4.3; HSV augment: inactive; Dynein transport: -0.557; L major viab: -3.3; bCat nuc transl: -4.0

What do the screens show for `Clc1ccc(-n2cccc2CN2CCc3c([nH]c4ccccc34)C2c2ccccn2)nc1` (stereo not given)?
MT stabilizer: 2.2; HSV augment: inactive; Dynein transport: -0.362; L major viab: 96.4*; bCat nuc transl: -0.4

Results for CC(=O)Nc1nc2ccccc2n1Cc1ccccc1Cl ?
HSV augment: inactive; Dynein transport: 0.841; bCat nuc transl: 1.3

Results for CCOC(=O)C(NC(=O)c1ccc(F)cc1)(Nc1sc2c(c1C(N)=O)CCC2)C(F)(F)F (stereo not given) ?
MT stabilizer: 3.8; HSV augment: inconclusive; Dynein transport: -2.79; L major viab: 74.5*; bCat nuc transl: -3.5

Results for CN1CCN(S(=O)(=O)c2ccc(N3CCN(S(=O)(=O)/C=C/c4ccccc4)CC3)nc2)CC1 ?
MT stabilizer: 3.2; HSV augment: inactive; Dynein transport: -0.145; L major viab: 36.2; bCat nuc transl: -2.8

How did CN1C(C(=O)NCC2CC2)CC2Cn3c(nc4cc(Cl)c(Cl)cc43)C21 (stereo not given) do in these assays?
HSV augment: inactive; Dynein transport: 0.054; bCat nuc transl: 0.5

What do the screens show for `CCN1CCN(c2cc(C)c3cc(NC(=S)NCCCN4CCc5ccccc5C4)ccc3n2)CC1`?
MT stabilizer: 2.9; HSV augment: inactive; Dynein transport: 0.597; L major viab: 100.2*; bCat nuc transl: 0.6

Compound activity from PubChem.
